Article PMC3086571 (Organometallics, 2011)

Columns and labels:
[1] = test system: CH1 cells (ovarian carcinoma); test: MTT cytotoxicity assay, CH1; type: cell-based, human; settings: for IC50: Homo sapiens, CH1, 96 h, read-out: IC50 CH1; for capacity of inhibiting tumor cell proliferation in vitro: CH1 ovarian cancer cells
Procedure, shortened: (§1)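 Adherent monolayers grown in supplemented MEM with 10% heat-inactivated FBS at 37 °C, 5% CO2. Cells were trypsinised and seeded at 4 × 10^3 (A549), 1.5 × 10^3 (CH1) or 2.5 × 10^3 (SW480) per well, then left 24 h. Compound dilutions in complete medium were applied for 96 h. MTT was added for 4 h and formazan dissolved in DMSO; OD read at 550/690 nm versus untreated controls. IC50 was interpolated from the curves; ≥3 independent experiments, triplicates.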

[2] = test system: SW480 cells (colon carcinoma); test: MTT cytotoxicity assay, SW480; type: cell-based; settings: Homo sapiens, SW480, 96 h, read-out: IC50 SW480
Procedure, shortened: as §1

[3] = test system: A549 cells (nonsmall cell lung carcinoma); test: MTT cytotoxicity assay, A549; type: cell-based; settings: Homo sapiens, A549, 96 h, read-out: IC50 A549
Procedure, shortened: as §1

Aqueous stability [4] = type: physicochemical; settings: water, 25 °C, after 18 or 24 h incubation
Aqueous stability [5] = type: physicochemical; settings: for Stability (amount of aqua complex in the solution), 1H NMR: D2O, after 18 or 24 h incubation (NMR: 18 h)
Procedure, shortened: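 Test compound (1−2 mg/mL) dissolved in D2O; 1H NMR spectra recorded immediately after dissolution and again after 18 h to follow chlorido-to-aqua exchange.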

rat skeletal myoblasts = settings: in vitro, preliminary; cited from earlier work
topoisomerase II = settings: electrophoretic assay with plasmid DNA; cited from earlier work

CCn1cc(C(=O)O)c(=O)c2ccc(C)nc21 [nal-H, nalidixic acid]
IC50 [1]: > 320 µM
IC50 [2]: > 320 µM
IC50 [3]: > 320 µM

Chlorido(η^6-p-cymene)(nalidixicato-κ^2O,O)ruthenium(II) [Compound 2]
capacity of inhibiting tumor cell proliferation in vitro [1]: inactive
Stability (amount of aqua complex in the solution), CZE-ICP-MS (Aqueous stability [4]): 93%
Stability (amount of aqua complex in the solution), 1H NMR (Aqueous stability [5]): 94%

Chlorido(η^6-p-cymene)(cinoxacinato-κ^2O,O)ruthenium(II) [Compound 3]
capacity of inhibiting tumor cell proliferation in vitro [1]: inactive
Stability (amount of aqua complex in the solution), CZE-ICP-MS (Aqueous stability [4]): 87%
Stability (amount of aqua complex in the solution), 1H NMR (Aqueous stability [5]): 90%

CCn1nc(C(=O)O)c(=O)c2cc3c(cc21)OCO3 [cin-H, cinoxacin]
IC50 [1]: > 320 µM
IC50 [2]: > 320 µM
IC50 [3]: > 320 µM

CC1COc2c(N3CCN(C)CC3)c(F)cc3c(=O)c(C(=O)[O-])cn1c23.Cc1ccc(C(C)C)cc1.[Cl-].[Ru+2] (centres unmarked) [Compound 1, chlorido(η^6-p-cymene)(ofloxacinato-κ^2O,O)ruthenium(II)]
cytotoxic activity in rat skeletal myoblasts (rat skeletal myoblasts): no significant activity
topoisomerase II inhibition (topoisomerase II): very little topoisomerase II inhibition
capacity of inhibiting tumor cell proliferation in vitro [1]: moderate
sensitivity of CH1 cells relative to SW480 cells ([1]; ratio of IC50 SW480 / CH1): about 10 times
Stability (amount of aqua complex in the solution), CZE-ICP-MS (Aqueous stability [4]): 56%
Stability (amount of aqua complex in the solution), 1H NMR (Aqueous stability [5]): 45%
free ligand from decomposition of the aqua species (Aqueous stability [5]; aqueous solution, over 24 h): more than 40%

CC1COc2c(N3CCN(C)CC3)c(F)cc3c(=O)c(C(=O)O)cn1c23 (centres unmarked) [oflo-H, ofloxacin, reference compound]
topoisomerase II inhibition (topoisomerase II): very little topoisomerase II inhibition
IC50 [1]: > 320 µM
IC50 [2]: > 320 µM
IC50 [3]: > 320 µM
